AP ELISA ortho – orthogonal test for alternative complement pathway inhibitors; inhibition, % at 5 µM; AID 1235; 0.08% of 62,000 active; Human serum alternative complement pathway, LPS-coated ELISA, C3 deposition; tested in compound mixtures;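 active = inhibition above 30% in each of the two pooled mixtures holding the compound, so the lower value exceeds 30%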
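Medium: diluted human serum in Mg2+-EGTA GVB++. Assay system: human serum complement alternative pathway, C3 deposition onto LPS. Also added: Plate-bound LPS. Technique: Anti-C3 ELISA, OD 450 nm. Measure: percent inhibition. Incubation: 1 h at 37 °C. Dosing: 5 µM each compound, pools of ten, 50 µM per pool.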
Ecoli WT expand – E. coli BW25113 growth inhibition, expanded screen. OD600 absorbance. growth inhibition, % at 100 µM. 0.15% of 98,000 active. AID 710;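 active = growth inhibition above about 50% at one test dose, limit read from the data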;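 also: growth measured after 20 h incubation at 37 °C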
Ec RNAP inh – inhibitors of Escherichia coli RNA polymerase; E. coli RNA polymerase, fluorescence transcription assay; inhibition, %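 (tested at 10 µM)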; 0.2% of 62,000 active; in the data active = inhibition above about 20%
HePTP inhibitor – inhibitors of human HePTP phosphatase | inhibition, % at 20 µM | P35236 | recombinant HePTP phosphatase activity, OD absorbance | 0.64% of 110,000 active; in the data active = inhibition above about 50%
Target sequence (P35236 whole entry, looked up): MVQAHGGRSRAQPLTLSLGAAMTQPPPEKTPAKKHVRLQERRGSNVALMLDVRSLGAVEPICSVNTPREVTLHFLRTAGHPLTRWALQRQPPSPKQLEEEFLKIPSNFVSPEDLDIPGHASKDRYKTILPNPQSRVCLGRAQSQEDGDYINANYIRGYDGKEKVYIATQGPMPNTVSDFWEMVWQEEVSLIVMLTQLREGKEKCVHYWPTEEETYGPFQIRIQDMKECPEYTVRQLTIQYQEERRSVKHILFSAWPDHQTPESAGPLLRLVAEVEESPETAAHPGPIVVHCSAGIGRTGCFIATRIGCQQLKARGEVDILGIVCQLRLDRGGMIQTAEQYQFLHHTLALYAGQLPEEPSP
MMP-13 inhibitor – inhibitors of human MMP13 | inhibition, % at 4 µM | P45452 | AID 570 | 0.07% of 65,000 active | MMP-13 fTHP FRET cleavage, Mca fluorescence;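 active = inhibition above the mean of compound-free control plate wells plus 3 SD, cut at about 14% in these data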
Ecoli tolC – growth inhibitors of E. coli BW25113 tolC mutant; OD615; growth inhibition, % at 10 µM (by protocol); 2.2% of 65,000 active;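 active = growth inhibition at or above a cutoff equal to the mean over every tested compound plus 3 SD, cut at about 60% in these data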;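 also: growth measured after 20 h incubation at 37 °C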
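Assay system: tolC-deleted E. coli BW25113. Medium: kanamycin-containing LB broth (50 µg/mL). Dosing: 10 µM final, single dose. Timing: bacterial growth with compound for 20 h at 37 °C. Detection: A615 absorbance measurement. Read-out basis: growth inhibition in percent.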
Each line names hits and unclear results; the compound was inactive in the other large screens; ! = a repeat was not active. This excerpt belongs to a sample that is enriched for hits.

O=C(COc1ccccc1[N+](=O)[O-])Nc1ccc(-c2nc3ncccc3o2)cc1	HePTP inhibitor 65.0 (no result: AP ELISA ortho, Ecoli WT expand, Ec RNAP inh, MMP-13 inhibitor, Ecoli tolC)
COc1ccc(-n2nc3ccc(NC(=O)/C=C\c4ccccc4)cc3n2)cc1	HePTP inhibitor 102.1 (no result: AP ELISA ortho, Ecoli WT expand, Ec RNAP inh, MMP-13 inhibitor, Ecoli tolC)
c1coc(-c2nc(-c3ccco3)c(-c3ccco3)nc2-c2ccco2)c1	Ec RNAP inh 22.9 (no result: HePTP inhibitor)
C=CCN1C(=O)/C(=C2/Sc3ccccc3N2C)SC1=Nc1ccccc1C	none (no result: AP ELISA ortho, Ec RNAP inh, HePTP inhibitor, MMP-13 inhibitor, Ecoli tolC)
O=C(COc1ccccc1[N+](=O)[O-])Nc1ccc(-c2nc3ccccc3o2)cc1	none (no result: AP ELISA ortho, Ecoli WT expand, Ec RNAP inh, MMP-13 inhibitor, Ecoli tolC)
O=C(/C=C/c1ccco1)Nc1ccccc1NC(=O)/C=C/c1ccco1	none (no result: AP ELISA ortho, Ecoli WT expand, Ec RNAP inh, MMP-13 inhibitor, Ecoli tolC)
N#Cc1ccccc1Cn1c(=O)n(C2CCCC2)c(=O)c2ccccc21	none (no result: AP ELISA ortho, Ec RNAP inh, HePTP inhibitor, MMP-13 inhibitor, Ecoli tolC)
c1ccc(Cc2nnc3sc(-c4ccccn4)nn23)cc1	none (no result: AP ELISA ortho, Ec RNAP inh, HePTP inhibitor)
O=C(Cc1ccccc1)Nc1ccc(C(=O)Nc2nccs2)cc1	none (no result: AP ELISA ortho, Ecoli WT expand, Ec RNAP inh, MMP-13 inhibitor, Ecoli tolC)
CCOc1cccc(/C=N/N2CCN(Cc3cccc4ccccc34)CC2)c1O	none (no result: AP ELISA ortho, Ecoli WT expand, Ec RNAP inh, MMP-13 inhibitor, Ecoli tolC)
CC1=C(C#N)c2nc(N)c(C#N)c(C)c2/C1=C/c1ccc(-c2ccc(C(=O)O)c(Cl)c2)o1	HePTP inhibitor 102.0 (no result: AP ELISA ortho, Ecoli WT expand, Ec RNAP inh, MMP-13 inhibitor, Ecoli tolC)
CN(C)C1(c2cccs2)CS(=O)(=O)C1	HePTP inhibitor 102.5 (no result: AP ELISA ortho, Ecoli WT expand, Ec RNAP inh, MMP-13 inhibitor, Ecoli tolC)
O=c1c2ccccc2n(Cc2cccc(F)c2)c(=O)n1C1CCCC1	Ecoli tolC 76.6
CC(=O)CC(=O)NCc1ccccc1Cl	none (no result: AP ELISA ortho, Ecoli WT expand, Ec RNAP inh, MMP-13 inhibitor, Ecoli tolC)
CCOC(=O)c1cnc(-n2nc(C)cc2C)nc1NCCc1ccccc1	Ecoli tolC 100.0
C=CCN1C(=O)/C(=C\c2cc(C)n(-c3ccccc3)c2C)SC1=S	none (no result: AP ELISA ortho, Ecoli WT expand, Ec RNAP inh, MMP-13 inhibitor, Ecoli tolC)
CN1C(=O)/C(=C2/C=Cc3ccccc3N2CCCS(=O)(=O)O)SC1=S	MMP-13 inhibitor 18.4
CC1=C(C#N)c2nc(N)c(C#N)c(C)c2/C1=C\c1ccc(C)o1	none (no result: AP ELISA ortho, Ecoli WT expand, Ec RNAP inh, MMP-13 inhibitor, Ecoli tolC)
Cc1cc(OCC(=O)Nc2ccc(-c3nc4ncccc4o3)cc2)ccc1Cl	HePTP inhibitor 63.1 (no result: AP ELISA ortho, Ecoli WT expand, Ec RNAP inh, MMP-13 inhibitor, Ecoli tolC)
COc1cc(NC(=O)c2ccccc2I)ccc1NC(=O)c1ccco1	none (no result: AP ELISA ortho, Ecoli WT expand, Ec RNAP inh, MMP-13 inhibitor, Ecoli tolC)
CCOC(=O)C1=Nc2ccccc2C1=[N+]=[N-]	Ecoli WT expand 100.0 (no result: AP ELISA ortho)
CCN(CC)S(=O)(=O)c1ccc2[nH]cc(C(=O)NCCN3CCCCCC3)c(=O)c2c1	none
O=C(NCCc1ccccc1)c1nn2c(C(F)(F)F)cc(-c3ccccc3)nc2c1Br	none (no result: AP ELISA ortho, Ecoli WT expand, Ec RNAP inh, MMP-13 inhibitor, Ecoli tolC)
COc1ccc(S(=O)(=O)Nc2ccc(O)c3ccccc23)cc1	Ec RNAP inh 23.9 (no result: Ecoli WT expand)
COc1ccc(/C=C2/SC(N3CCN(C(=O)CN4C(=O)S/C(=C\c5ccccc5F)C4=O)CC3)=NC2=O)cc1	none (no result: AP ELISA ortho, Ecoli WT expand, Ec RNAP inh, MMP-13 inhibitor, Ecoli tolC)
N#C/C(=C\c1ccco1)Sc1nc2ccccc2s1	Ecoli tolC 96.5 (no result: Ec RNAP inh)
CCOc1ccccc1-c1nn2c(Cc3ccccc3)nnc2s1	Ecoli tolC 98.8
CCOC(=O)c1cnc(-n2nc(C)cc2C)nc1Nc1ccccc1OC	none (no result: AP ELISA ortho, Ec RNAP inh, HePTP inhibitor, MMP-13 inhibitor, Ecoli tolC)
COc1ccc(/C=C/C(=O)Nc2nc(-c3ccccc3)cs2)cc1OC	none (no result: AP ELISA ortho, Ecoli WT expand, Ec RNAP inh, MMP-13 inhibitor, Ecoli tolC)
Cc1cccc(N2CCN(C(=O)c3cn(C)c(=O)c4c3c3ccccc3n4C)CC2)c1C	Ecoli tolC 83.2
S=c1[nH]c2cc(Cl)ccc2s1	Ecoli WT expand 53.0 (no result: AP ELISA ortho, Ec RNAP inh, HePTP inhibitor, MMP-13 inhibitor, Ecoli tolC)
O=C(/C=C/c1ccco1)Nc1cc(Cl)ccc1Cl	HePTP inhibitor 54.9 (no result: AP ELISA ortho, Ecoli WT expand, Ec RNAP inh, MMP-13 inhibitor, Ecoli tolC)
CC(C)c1nnc(NC(=O)c2c(O)c3cccc4c3n(c2=O)CCC4)s1	Ecoli tolC 100.0
COc1ccc(NC(=O)c2ccc(Cl)c(S(=O)(=O)N3CCc4ccccc4C3)c2)cn1	Ecoli tolC 62.4
Cc1ccc(OCC(=O)Nc2ccc(-c3nc4ncccc4o3)cc2)c(C)c1	HePTP inhibitor 104.0!
Cc1ccc(Cl)cc1N1CCN(C(=O)c2cn(C)c(=O)c3c2c2ccccc2n3C)CC1	none
COc1ccc(C(=O)CCNc2ccc(C)cc2)cc1	none (no result: AP ELISA ortho, Ecoli WT expand, Ec RNAP inh, MMP-13 inhibitor, Ecoli tolC)
COc1ccccc1NC(=O)c1ccc(Cl)c(S(=O)(=O)N2CCOCC2)c1	none
Cc1csc2ncc(C(=O)Nc3ccon3)c(=O)n12	Ec RNAP inh 23.5
Cc1ccc(C(C)C)c(OCC(=O)Nc2ccc(-c3nc4ncccc4o3)cc2)c1	none (no result: AP ELISA ortho, Ecoli WT expand, Ec RNAP inh, MMP-13 inhibitor, Ecoli tolC)
O=C(/C=C/c1ccco1)Nc1ccccc1[N+](=O)[O-]	HePTP inhibitor 83.9 (no result: AP ELISA ortho, Ecoli WT expand, Ec RNAP inh, MMP-13 inhibitor, Ecoli tolC)
C=CCN1C(=O)/C(=C2/Sc3ccccc3N2CCCS(=O)(=O)O)SC1=S	MMP-13 inhibitor 16.2
CCOC(=O)C(CC(C)C)NC(=O)CCN1C(=O)c2ccccc2C1=O (stereo unspecified)	none (no result: AP ELISA ortho, Ecoli WT expand, Ec RNAP inh, MMP-13 inhibitor, Ecoli tolC)
CCN(CC)S(=O)(=O)c1ccc2[nH]cc(C(=O)NCCC3=CCCCC3)c(=O)c2c1	Ecoli tolC 97.7
CC1=C(C#N)c2nc(N)c(C#N)c(C)c2/C1=C\c1ccccc1	Ecoli tolC 73.7 (no result: Ecoli WT expand)

Screening results (PubChem BioAssay)
